Results from PMC6868880 (ACS Omega, 2019).
In brackets after ≈: the same amount, converted by molar mass. Like-named read-outs stand apart in the source and are kept apart here. Where no end group is shown, it is not given here.

Assays:
Listeria monocytogenes = assay: MIC determination, Listeria monocytogenes; format: cell-based; conditions: Table 5; Mueller Hinton broth, CLSI M7A9 with modifications, triplicate; ATCC BAA-679/EGD-e
Outline: (§1)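 Bacteria pre-cultured overnight at 37 °C/5% CO2 in culture medium as inoculum. MIC of test peptides determined by broth dilution in Mueller Hinton broth following CLSI M7A9 with modifications for bacteria. All tests run in triplicate.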

Candida auris = assay: MIC, broth microdilution, Candida auris; format: cell-based; conditions: Table 5; CLSI M27-A3 with modifications, Lambert–Pearson plot; DSMZ-No. 21092
Outline: (§2)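 Yeasts were precultured in liquid YPD at 37 °C, 70 rpm, for 24 hours. MIC was determined by CLSI M27-A3 broth microdilution, modified for turbidimetric detection. The assay used MOPS-buffered RPMI 1640 without sodium bicarbonate, with cell density read at 600 nm. MIC was derived from a Lambert–Pearson plot of cell density.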

Pseudomonas aeruginosa = assay: MIC determination, Pseudomonas aeruginosa; format: cell-based; conditions: Table 5; Mueller Hinton broth, CLSI M7A9 with modifications, triplicate; ATCC 27853
Outline: as §1

Candida albicans [1] = conditions: cited from earlier work
Candida albicans [2] = assay: MIC, broth microdilution, Candida albicans; format: cell-based; conditions: Table 5; CLSI M27-A3 with modifications, Lambert–Pearson plot; ATCC 24433
Outline: as §2

mammalian cell line = conditions: in vitro; cited from earlier work
rabbit erythrocytes = conditions: cited from earlier work
human erythrocytes = conditions: cited from earlier work
Candida parapsilosis = assay: MIC, broth microdilution, Candida parapsilosis; format: cell-based; conditions: Table 5; CLSI M27-A3 with modifications, Lambert–Pearson plot; ATCC 22019
Outline: as §2

Trichophyton rubrum = assay: MIC, filamentous fungi, Trichophyton rubrum; format: cell-based; conditions: ATCC28189, read-out: MIC Tr
Outline: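 T. rubrum ATCC 28189 was grown on potato dextrose agar, and inocula were prepared in RPMI 1640 medium. MIC was determined following CLSI M38-A2 for filamentous fungi.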

Escherichia coli = assay: MIC determination against bacteria; format: cell-based; conditions: read-out: MIC Ec

SRSELIVHQRLF-NH2 [Cm-p5]
MIC Listeria monocytogenes (Listeria monocytogenes): >100 µg/mL | MIC C. auris (Candida auris): 11 µg/mL | MIC Pseudomonas aeruginosa (Pseudomonas aeruginosa): >100 µg/mL | MIC (Candida albicans [1]; against C. albicans, native peptide): 10 µg/mL | fungistatic action, concentration range (Candida albicans [1]; against Candida albicans): 10 to 40 µg/mL | MIC C. albicans (Candida albicans [2]): 10 µg/mL | toxicity against a mammalian cell line (mammalian cell line): did not exhibit any toxicity | hemolytic activity (rabbit erythrocytes): nonhemolytic | hemolytic activity (human erythrocytes): nonhemolytic | MIC C. parapsilosis (Candida parapsilosis): 32 µg/mL

C[C@@H]1[C@H](O)[C@@H](C)/C=C/C=C/C=C/C=C/C=C/C=C/C=C/[C@H](O[C@@H]2O[C@H](C)[C@@H](O)[C@H](N)[C@@H]2O)C[C@@H]2O[C@](O)(C[C@@H](O)C[C@@H](O)[C@H](O)CC[C@@H](O)C[C@@H](O)CC(=O)O[C@H]1C)C[C@H](O)[C@H]2C(=O)O [amphotericin B]
MIC (Trichophyton rubrum): 0.125 µg/mL (≈ 0.135 µM)

CC1(C)S[C@@H]2[C@H](NC(=O)[C@H](N)c3ccccc3)C(=O)N2[C@H]1C(=O)O [ampicillin]
MIC (Escherichia coli): 0.195 µg/mL (≈ 0.559 µM)

OC(Cn1cncn1)(Cn1cncn1)c1ccc(F)cc1F [fluconazole]
MIC (Candida albicans [1]; against Candida albicans): 8 to 16 µg/mL
